Measured values published in ChEMBL document CHEMBL1134366, “Enantiospecific synthesis and pharmacological evaluation of a series of super-potent, conformationally restricted 5-HT(2A/2C) receptor agonists” (J Med Chem, 2001).

Columns and labels:
[1] = molecular target: T1, 5-hydroxytryptamine receptor 2C (Rattus norvegicus, UniProt P08909); test: Binding affinity at cloned rat 5-hydroxytryptamine 2C receptor using [3H]DOI as radioligand
T1 sequence (P08909 whole entry): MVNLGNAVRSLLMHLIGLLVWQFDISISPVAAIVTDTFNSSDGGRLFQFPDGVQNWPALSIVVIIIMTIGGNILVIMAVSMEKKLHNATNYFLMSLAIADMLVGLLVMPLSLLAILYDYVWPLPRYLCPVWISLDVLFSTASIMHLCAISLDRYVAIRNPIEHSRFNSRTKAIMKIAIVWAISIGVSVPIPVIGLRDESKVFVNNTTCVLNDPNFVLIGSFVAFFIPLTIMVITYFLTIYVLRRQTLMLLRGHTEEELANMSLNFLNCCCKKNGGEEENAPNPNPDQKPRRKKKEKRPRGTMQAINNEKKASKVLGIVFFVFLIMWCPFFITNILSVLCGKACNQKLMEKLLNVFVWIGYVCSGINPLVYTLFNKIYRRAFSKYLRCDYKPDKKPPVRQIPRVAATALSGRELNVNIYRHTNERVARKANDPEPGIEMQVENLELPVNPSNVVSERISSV
Method in brief: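 Competition binding using harvested, frozen NIH-3T3 cells stably expressing rat 5-HT2C. Buffer 50 mM Tris, 0.5 mM EDTA, 10 mM MgCl2, pH 7.4. Incubated 60 min at 25 °C, then rapid filtration onto polyethylenimine-treated GF/B filters and scintillation counting. Nonspecific binding defined with 10 µM mianserin in the saturation assays.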

[2] = molecular target: T2, 5-hydroxytryptamine receptor 2A (Rattus norvegicus, UniProt P14842); test: Ability to stimulate phosphoinositide hydrolysis in NIH3T3 cells expressing the 5-hydroxytryptamine 2A receptor; type: cell-based
[3] = molecular target: 5-hydroxytryptamine receptor 2A (Rattus norvegicus) (UniProt P14842); test: Percent maximal 5-HT stimulation at cloned rat 5-hydroxytryptamine 2A receptor (phosphoinositide hydrolysis study) at a conc of 100 uM
[4] = molecular target: T2, 5-hydroxytryptamine receptor 2A; test: Binding affinity at cloned rat 5-hydroxytryptamine 2A receptor using [3H]DOB as radioligand
Method in brief: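 Competition binding using harvested, frozen NIH-3T3 cells stably expressing rat 5-HT2A, serum-starved 5 h before harvest. Incubated 60 min at 25 °C, then rapid filtration onto GF/B filters pre-soaked in 0.3% polyethylenimine, and scintillation counting. Nonspecific binding defined with 10 µM cinanserin in the saturation assays.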

Chain of 5-hydroxytryptamine receptor 2A (Rattus norvegicus) (P14842 whole entry): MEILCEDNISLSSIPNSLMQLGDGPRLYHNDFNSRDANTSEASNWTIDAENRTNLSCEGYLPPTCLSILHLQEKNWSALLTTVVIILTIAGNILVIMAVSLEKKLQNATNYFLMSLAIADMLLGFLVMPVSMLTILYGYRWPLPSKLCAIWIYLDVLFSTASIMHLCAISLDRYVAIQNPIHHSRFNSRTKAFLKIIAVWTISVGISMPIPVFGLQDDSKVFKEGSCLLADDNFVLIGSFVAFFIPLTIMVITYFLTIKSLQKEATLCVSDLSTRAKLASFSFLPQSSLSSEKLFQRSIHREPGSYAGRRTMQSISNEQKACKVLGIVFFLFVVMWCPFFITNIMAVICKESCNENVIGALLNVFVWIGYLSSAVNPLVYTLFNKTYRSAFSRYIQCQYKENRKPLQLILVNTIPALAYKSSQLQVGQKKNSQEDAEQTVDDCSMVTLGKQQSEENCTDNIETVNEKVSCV
T2 sequence (P14842 whole entry): as above

Compound	Ki [1] [nM]	EC50 [2] [nM]	Max stimulation [3] [%]	Ki [4] [nM]
C[C@H](N)Cc1c2c(c(C(F)(F)F)c3c1OCC3)OCC2	1.6	30	60	2
C[C@@H](N)Cc1c2ccoc2c(C(F)(F)F)c2ccoc12	0.4	3.8	60	0.29
C[C@@H](N)Cc1c2ccoc2c(Br)c2ccoc12	0.11	2.7	93	0.31
C[C@H](N)Cc1c2c(cc3c1OCC3)OCC2	119	2360	62	227
C[C@@H](N)Cc1c2c(c(C(F)(F)F)c3c1OCC3)OCC2	1.9	28	69	0.7
COc1cc(CC(C)N)c(OC)cc1Br (configuration not stated)	–	–	79	–
C[C@H](N)Cc1c2ccoc2cc2ccoc12	6	650	68	37.9
COc1ccc(OC)c(C[C@@H](C)N)c1	520	> 10000	16	2340
C[C@H](N)Cc1c2ccoc2c(Br)c2ccoc12	0.25	19	79	0.68
C[C@H](N)Cc1c2c(c(Br)c3c1OCC3)OCC2	1.1	35	76	2.6
C[C@H](N)Cc1c2ccoc2c(C(F)(F)F)c2ccoc12	0.69	12	52	0.32
C[C@@H](N)Cc1c2c(c(Br)c3c1OCC3)OCC2	0.26	8.38	80	1.2
C[C@@H](N)Cc1c2ccoc2cc2ccoc12	0.79	590	76	1.5
COc1cc(C(F)(F)F)c(OC)cc1CC(C)N (configuration not stated)	3.78	68.4	86	2.2
C[C@@H](N)Cc1c2c(cc3c1OCC3)OCC2	8.2	5650	99	54.4
